Reference: ChEMBL document CHEMBL1255396, “Trailing or paradoxical growth of Candida albicans when exposed to caspofungin is not associated with microsatellite genotypes” (2010)
Converted amounts (≈) assume the structure as drawn.

Legend:
Type in all cases: functional
[1] = tested on: Candida albicans; assay: Antimicrobial activity against Candida albicans isolate 16 after 48 hrs by Etest method; conditions: isolate 16, 48 h
How it was run: (§1)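 Caspofungin agar-diffusion Etest strips on clinical isolates from four Marseille teaching hospitals, each from a different patient. Run in duplicate and read after 48 h at 30°C. QC strains were C. krusei ATCC 6258 and C. parapsilosis ATCC 22019. Trailing, paradoxical growth and clear endpoints were scored from growth relative to the MIC.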

[2] = tested on: Candida albicans; assay: Antimicrobial activity against Candida albicans isolate 15 after 48 hrs by Etest method; conditions: isolate 15, 48 h; how it was run: as §1
[3] = tested on: Candida albicans; assay: Antimicrobial activity against Candida albicans isolate 14 after 48 hrs by Etest method; conditions: isolate 14, 48 h; how it was run: as §1
[4] = tested on: Candida albicans; assay: Antimicrobial activity against Candida albicans isolate 13 after 48 hrs by Etest method; conditions: isolate 13, 48 h; how it was run: as §1
[5] = tested on: Candida albicans; assay: Antimicrobial activity against Candida albicans isolate 12 after 48 hrs by Etest method; conditions: isolate 12, 48 h; how it was run: as §1
[6] = tested on: Candida albicans; assay: Antimicrobial activity against Candida albicans isolate 11 after 48 hrs by Etest method; conditions: isolate 11, 48 h; how it was run: as §1
[7] = tested on: Candida albicans; assay: Antimicrobial activity against Candida albicans isolate 9 after 48 hrs by Etest method; conditions: isolate 9, 48 h
How it was run: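 Caspofungin Etest strip (agar diffusion) applied per manufacturer to a clinical isolate. Plates read after 48 h at 30°C. Testing done in duplicate. QC strains: C. krusei ATCC 6258 and C. parapsilosis ATCC 22019. Paradoxical growth and trailing were scored as separate endpoint phenotypes.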

[8] = tested on: Candida albicans; assay: Antimicrobial activity against Candida albicans isolate 8 after 48 hrs by Etest method; conditions: isolate 8, 48 h; how it was run: as §1
[9] = tested on: Candida albicans; assay: Antimicrobial activity against Candida albicans isolate 7 after 48 hrs by Etest method; conditions: isolate 7, 48 h; how it was run: as §1
[10] = tested on: Candida albicans; assay: Antimicrobial activity against Candida albicans isolate 6 after 48 hrs by Etest method; conditions: isolate 6, 48 h; how it was run: as §1
[11] = tested on: Candida albicans; assay: Antimicrobial activity against Candida albicans isolate 5 after 48 hrs by Etest method; conditions: isolate 5, 48 h; how it was run: as §1
[12] = tested on: Candida albicans; assay: Antimicrobial activity against Candida albicans isolate 4 after 48 hrs by Etest method; conditions: isolate 4, 48 h; how it was run: as §1
[13] = tested on: Candida albicans; assay: Antimicrobial activity against Candida albicans isolate 3 after 48 hrs by Etest method; conditions: isolate 3, 48 h; how it was run: as §1
[14] = tested on: Candida albicans; assay: Antimicrobial activity against Candida albicans isolate 2 after 48 hrs by Etest method; conditions: isolate 2, 48 h; how it was run: as §1
[15] = tested on: Candida albicans; assay: Antimicrobial activity against Candida albicans isolate 17 after 48 hrs by Etest method; conditions: isolate 17, 48 h; how it was run: as §1
[16] = tested on: Candida albicans; assay: Antimicrobial activity against Candida albicans isolate 18 after 48 hrs by Etest method; conditions: isolate 18, 48 h; how it was run: as §1
[17] = tested on: Candida albicans; assay: Antimicrobial activity against Candida albicans isolate 19 after 48 hrs by Etest method; conditions: isolate 19, 48 h; how it was run: as §1
[18] = tested on: Candida albicans; assay: Antimicrobial activity against Candida albicans isolate 20 after 48 hrs by Etest method; conditions: isolate 20, 48 h; how it was run: as §1
[19] = tested on: Candida albicans; assay: Antimicrobial activity against Candida albicans isolate 21 after 48 hrs by Etest method; conditions: isolate 21, 48 h; how it was run: as §1
[20] = tested on: Candida albicans; assay: Antimicrobial activity against Candida albicans isolate 22 after 48 hrs by Etest method; conditions: isolate 22, 48 h; how it was run: as §1
[21] = tested on: Candida albicans; assay: Antimicrobial activity against Candida albicans isolate 23 after 48 hrs by Etest method; conditions: isolate 23, 48 h; how it was run: as §1
[22] = tested on: Candida albicans; assay: Antimicrobial activity against Candida albicans isolate 24 after 48 hrs by Etest method; conditions: isolate 24, 48 h; how it was run: as §1
[23] = tested on: Candida albicans; assay: Antimicrobial activity against Candida albicans isolate 25 after 48 hrs by Etest method; conditions: isolate 25, 48 h; how it was run: as §1
[24] = tested on: Candida albicans; assay: Antimicrobial activity against Candida albicans isolate 26 after 48 hrs by Etest method; conditions: isolate 26, 48 h; how it was run: as §1
[25] = tested on: Candida albicans; assay: Antimicrobial activity against Candida albicans isolate 27 after 48 hrs by Etest method; conditions: isolate 27, 48 h; how it was run: as §1
[26] = tested on: Candida albicans; assay: Antimicrobial activity against Candida albicans isolate 1 after 48 hrs by broth microdilution assay; conditions: isolate 1, 48 h
How it was run: (§2)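 Sensititre YeastOne caspofungin broth microdilution, which follows the CLSI method but uses alamarBlue readout in RPMI 1640 with 2% glucose. Done in duplicate and read after 48 h at 30°C. QC strains were C. krusei ATCC 6258 and C. parapsilosis ATCC 22019. Isolates were from different patients and wards in four Marseille hospitals.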

[27] = tested on: Candida albicans; assay: Antimicrobial activity against Candida albicans isolate 2 after 48 hrs by broth microdilution assay; conditions: isolate 2, 48 h; how it was run: as §2
[28] = tested on: Candida albicans; assay: Antimicrobial activity against Candida albicans isolate 3 after 48 hrs by broth microdilution assay; conditions: isolate 3, 48 h; how it was run: as §2
[29] = tested on: Candida albicans; assay: Antimicrobial activity against Candida albicans isolate 4 after 48 hrs by broth microdilution assay; conditions: isolate 4, 48 h; how it was run: as §2
[30] = tested on: Candida albicans; assay: Antimicrobial activity against Candida albicans isolate 5 after 48 hrs by broth microdilution assay; conditions: isolate 5, 48 h; how it was run: as §2
[31] = tested on: Candida albicans; assay: Antimicrobial activity against Candida albicans isolate 6 after 48 hrs by broth microdilution assay; conditions: isolate 6, 48 h; how it was run: as §2
[32] = tested on: Candida albicans; assay: Antimicrobial activity against Candida albicans isolate 7 after 48 hrs by broth microdilution assay; conditions: isolate 7, 48 h; how it was run: as §2
[33] = tested on: Candida albicans; assay: Antimicrobial activity against Candida albicans isolate 8 after 48 hrs by broth microdilution assay; conditions: isolate 8, 48 h; how it was run: as §2
[34] = tested on: Candida albicans; assay: Antimicrobial activity against Candida albicans isolate 9 after 48 hrs by broth microdilution assay; conditions: isolate 9, 48 h
How it was run: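 Sensititre Yeast One broth microdilution used per manufacturer. It matches the CLSI method except for the alamarBlue read-out and RPMI 1640 with 2% glucose. Read after 48 h at 30°C. Testing done in duplicate. QC strains: C. krusei ATCC 6258 and C. parapsilosis ATCC 22019. Paradoxical growth and trailing were scored separately.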

[35] = tested on: Candida albicans; assay: Antimicrobial activity against Candida albicans isolate 11 after 48 hrs by broth microdilution assay; conditions: isolate 11, 48 h; how it was run: as §2
[36] = tested on: Candida albicans; assay: Antimicrobial activity against Candida albicans isolate 12 after 48 hrs by broth microdilution assay; conditions: isolate 12, 48 h; how it was run: as §2
[37] = tested on: Candida albicans; assay: Antimicrobial activity against Candida albicans isolate 13 after 48 hrs by broth microdilution assay; conditions: isolate 13, 48 h; how it was run: as §2
[38] = tested on: Candida albicans; assay: Antimicrobial activity against Candida albicans isolate 14 after 48 hrs by broth microdilution assay; conditions: isolate 14, 48 h; how it was run: as §2
[39] = tested on: Candida albicans; assay: Antimicrobial activity against Candida albicans isolate 15 after 48 hrs by broth microdilution assay; conditions: isolate 15, 48 h; how it was run: as §2
[40] = tested on: Candida albicans; assay: Antimicrobial activity against Candida albicans isolate 16 after 48 hrs by broth microdilution assay; conditions: isolate 16, 48 h; how it was run: as §2
[41] = tested on: Candida albicans; assay: Antimicrobial activity against Candida albicans isolate 17 after 48 hrs by broth microdilution assay; conditions: isolate 17, 48 h; how it was run: as §2
[42] = tested on: Candida albicans; assay: Antimicrobial activity against Candida albicans isolate 18 after 48 hrs by broth microdilution assay; conditions: isolate 18, 48 h; how it was run: as §2
[43] = tested on: Candida albicans; assay: Antimicrobial activity against Candida albicans isolate 19 after 48 hrs by broth microdilution assay; conditions: isolate 19, 48 h; how it was run: as §2
[44] = tested on: Candida albicans; assay: Antimicrobial activity against Candida albicans isolate 20 after 48 hrs by broth microdilution assay; conditions: isolate 20, 48 h; how it was run: as §2
[45] = tested on: Candida albicans; assay: Antimicrobial activity against Candida albicans isolate 21 after 48 hrs by broth microdilution assay; conditions: isolate 21, 48 h; how it was run: as §2
[46] = tested on: Candida albicans; assay: Antimicrobial activity against Candida albicans isolate 22 after 48 hrs by broth microdilution assay; conditions: isolate 22, 48 h; how it was run: as §2
[47] = tested on: Candida albicans; assay: Antimicrobial activity against Candida albicans isolate 23 after 48 hrs by broth microdilution assay; conditions: isolate 23, 48 h; how it was run: as §2
[48] = tested on: Candida albicans; assay: Antimicrobial activity against Candida albicans isolate 24 after 48 hrs by broth microdilution assay; conditions: isolate 24, 48 h; how it was run: as §2
[49] = tested on: Candida albicans; assay: Antimicrobial activity against Candida albicans isolate 25 after 48 hrs by broth microdilution assay; conditions: isolate 25, 48 h; how it was run: as §2
[50] = tested on: Candida albicans; assay: Antimicrobial activity against Candida albicans isolate 26 after 48 hrs by broth microdilution assay; conditions: isolate 26, 48 h; how it was run: as §2
[51] = tested on: Candida albicans; assay: Antimicrobial activity against Candida albicans isolate 27 after 48 hrs by broth microdilution assay; conditions: isolate 27, 48 h; how it was run: as §2
[52] = tested on: Candida albicans; assay: Antimicrobial activity against Candida albicans isolate 1 after 48 hrs by Etest method; conditions: isolate 1, 48 h; how it was run: as §1

CC[C@H](C)C[C@H](C)CCCCCCCCC(=O)N[C@H]1C[C@@H](O)[C@@H](NCCN)NC(=O)[C@@H]2[C@@H](O)CCN2C(=O)[C@H]([C@H](O)CCN)NC(=O)[C@H]([C@H](O)[C@@H](O)c2ccc(O)cc2)NC(=O)[C@@H]2C[C@@H](O)CN2C(=O)[C@H]([C@@H](C)O)NC1=O [CASPOFUNGIN]
MIC [1]: 0.032 µg/mL (≈ 0.0293 µM)
MIC [2]: 0.016 µg/mL (≈ 0.0146 µM)
MIC [3]: 0.032 µg/mL (≈ 0.0293 µM)
MIC [4]: 0.023 µg/mL (≈ 0.021 µM)
MIC [5]: 0.064 µg/mL (≈ 0.0585 µM)
MIC [6]: 0.094 µg/mL (≈ 0.086 µM)
MIC [7]: 0.047 µg/mL (≈ 0.043 µM)
MIC [8]: 0.125 µg/mL (≈ 0.114 µM)
MIC [9]: 0.064 µg/mL (≈ 0.0585 µM)
MIC [10]: 0.125 µg/mL (≈ 0.114 µM)
MIC [11]: 0.064 µg/mL (≈ 0.0585 µM)
MIC [12]: 0.032 µg/mL (≈ 0.0293 µM)
MIC [13]: 0.032 µg/mL (≈ 0.0293 µM)
MIC [14]: 0.032 µg/mL (≈ 0.0293 µM)
MIC [15]: 0.125 µg/mL (≈ 0.114 µM)
MIC [16]: 0.094 µg/mL (≈ 0.086 µM)
MIC [17]: 0.75 µg/mL (≈ 0.686 µM)
MIC [18]: 0.032 µg/mL (≈ 0.0293 µM)
MIC [19]: 0.064 µg/mL (≈ 0.0585 µM)
MIC [20]: 0.125 µg/mL (≈ 0.114 µM)
MIC [21]: 0.064 µg/mL (≈ 0.0585 µM)
MIC [22]: 0.064 µg/mL (≈ 0.0585 µM)
MIC [23]: 0.064 µg/mL (≈ 0.0585 µM)
MIC [24]: 0.094 µg/mL (≈ 0.086 µM)
MIC [25]: 0.047 µg/mL (≈ 0.043 µM)
MIC [26]: 0.008 µg/mL (≈ 0.00732 µM)
MIC [27]: 0.032 µg/mL (≈ 0.0293 µM)
MIC [28]: 0.032 µg/mL (≈ 0.0293 µM)
MIC [29]: 0.032 µg/mL (≈ 0.0293 µM)
MIC [30]: 0.064 µg/mL (≈ 0.0585 µM)
MIC [31]: 0.125 µg/mL (≈ 0.114 µM)
MIC [32]: 0.064 µg/mL (≈ 0.0585 µM)
MIC [33]: 0.125 µg/mL (≈ 0.114 µM)
MIC [34]: 0.047 µg/mL (≈ 0.043 µM)
MIC [35]: 0.094 µg/mL (≈ 0.086 µM)
MIC [36]: 0.064 µg/mL (≈ 0.0585 µM)
MIC [37]: 0.023 µg/mL (≈ 0.021 µM)
MIC [38]: 0.032 µg/mL (≈ 0.0293 µM)
MIC [39]: 0.016 µg/mL (≈ 0.0146 µM)
MIC [40]: 0.032 µg/mL (≈ 0.0293 µM)
MIC [41]: 0.125 µg/mL (≈ 0.114 µM)
MIC [42]: 0.094 µg/mL (≈ 0.086 µM)
MIC [43]: 0.75 µg/mL (≈ 0.686 µM)
MIC [44]: 0.032 µg/mL (≈ 0.0293 µM)
MIC [45]: 0.064 µg/mL (≈ 0.0585 µM)
MIC [46]: 0.125 µg/mL (≈ 0.114 µM)
MIC [47]: 0.064 µg/mL (≈ 0.0585 µM)
MIC [48]: 0.064 µg/mL (≈ 0.0585 µM)
MIC [49]: 0.064 µg/mL (≈ 0.0585 µM)
MIC [50]: 0.094 µg/mL (≈ 0.086 µM)
MIC [51]: 0.047 µg/mL (≈ 0.043 µM)
MIC [52]: 0.008 µg/mL (≈ 0.00732 µM)
